Laboratory results reported in ChEMBL document CHEMBL1144801, “Synthesis of new benzimidazole linked pyrrolo[2,1-c][1,4]benzodiazepine conjugates with efficient DNA-binding affinity and potent cytotoxicity” (Bioorg Med Chem Lett, 2008).
Active and inactive are the calls of the source. The calls are words filed in the database; no cut-off is given here.

Columns and labels:
[1] = system: DNA; assay: Binding affinity to calf thymus DNA at 1:5 (compound:DNA) molar ratio in 37degC after 18 hrs by thermal denaturation studies; assay type: nucleic-acid assay; details: Bos taurus
Procedure, shortened: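 Calf thymus DNA with ligand at a 1:5 ligand:DNA molar ratio in aqueous 10 mM sodium phosphate + 1 mM EDTA, pH 7.00. Mixtures were incubated at 37 °C and read at 0 h and 18 h. The read-out was the shift in helix melting temperature (ΔTm) relative to CT-DNA alone.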

[2] = system: Bacilli; assay: Inhibition of Bacillus amyloli BamH1 restriction endonuclease-mediated pBR322 cleavage by RED100-restriction endonuclease digestion assay
Procedure, shortened: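 Plasmid pBR322 exposed to the conjugate, then digested with BamH1 (20 U) for 1 h at 37 °C. Cut and uncut products separated by agarose gel electrophoresis and visualized by ethidium bromide staining under UV. Controls were untreated pBR322 and a complete BamH1 digest.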

[3] = system: MCF7; assay: Cytotoxicity against human MCF7 cells; assay type: functional
[4] = system: T47D; assay: Cytotoxicity against human T47D cells; assay type: functional
[5] = system: A549; assay: Cytotoxicity against human A549 cells; assay type: functional
[6] = system: KM12; assay: Cytotoxicity against human KM12 cells; assay type: functional
[7] = system: TK-10; assay: Cytotoxicity against human TK10 cells; assay type: functional
[8] = system: RXF 393; assay: Cytotoxicity against human RXF393 cells; assay type: functional
[9] = system: MDA-MB-468; assay: Cytotoxicity against human MDA-MB-468 cells; assay type: functional
[10] = system: NCI-H23; assay: Cytotoxicity against human NCI-H23 cells; assay type: functional
[11] = system: U-251; assay: Cytotoxicity against human U251 cells; assay type: functional
[12] = system: 786-0; assay: Cytotoxicity against human 786-0 cells; assay type: functional
[13] = system: SR; assay: Cytotoxicity against human SR cells; assay type: functional
[14] = system: BT-549; assay: Cytotoxicity against human BT549 cells; assay type: functional
[15] = system: LOX IMVI; assay: Cytotoxicity against human LOXIMVI cells; assay type: functional
[16] = system: NCI-H226; assay: Cytotoxicity against human NCI-H226 cells; assay type: functional
[17] = system: OVCAR-4; assay: Cytotoxicity against human OVCAR4 cells; assay type: functional
[18] = system: NCI-H460; assay: Cytotoxicity against human NCI-H460 cells; assay type: functional
[19] = system: DU-145; assay: Cytotoxicity against human DU145 cells; assay type: functional
[20] = system: SW-620; assay: Cytotoxicity against human SW620 cells; assay type: functional
[21] = system: HCT-116; assay: Cytotoxicity against human HCT116 cells; assay type: functional
[22] = system: MDA-MB-435; assay: Cytotoxicity against human MDA-MB-435 cells; assay type: functional
[23] = system: UO-31; assay: Cytotoxicity against human UO31 cells; assay type: functional
[24] = system: NCI/ADR-RES; assay: Cytotoxicity against human NCI/ADR-RES cells; assay type: functional
[25] = system: SK-MEL-28; assay: Cytotoxicity against human SKMEL28 cells; assay type: functional
[26] = system: NCI-H522; assay: Cytotoxicity against human NCI-H522 cells; assay type: functional
[27] = system: OVCAR-3; assay: Cytotoxicity against human OVCAR-3 cells; assay type: functional
[28] = system: COLO 205; assay: Cytotoxicity against human COLO205 cells; assay type: functional
[29] = system: SN12C; assay: Cytotoxicity against human SN12C cells; assay type: functional
[30] = system: K562; assay: Cytotoxicity against human K562 cells; assay type: functional
[31] = system: UACC-257; assay: Cytotoxicity against human UACC257 cells; assay type: functional
[32] = system: OVCAR-8; assay: Cytotoxicity against human OVCAR8 cells; assay type: functional
[33] = system: Hs-578T; assay: Cytotoxicity against human HS578T cells; assay type: functional
[34] = system: SK-MEL-2; assay: Cytotoxicity against human SKMEL2 cells; assay type: functional
[35] = system: HT-29; assay: Cytotoxicity against human HT29 cells; assay type: functional
[36] = system: SK-OV-3; assay: Cytotoxicity against human SKOV3 cells; assay type: functional
[37] = system: A498; assay: Cytotoxicity against human A498 cells; assay type: functional
[38] = system: OVCAR-5; assay: Cytotoxicity against human OVCAR5 cells; assay type: functional
[39] = system: MOLT-4; assay: Cytotoxicity against human MOLT4 cells; assay type: functional
[40] = system: ACHN; assay: Cytotoxicity against human ACHN cells; assay type: functional
[41] = Cytotoxicity against human OVCAR1 cells; assay type: functional
[42] = system: Malme-3M; assay: Cytotoxicity against human MALME3M cells; assay type: functional
[43] = system: CCRF-CEM; assay: Cytotoxicity against human CCRF-CEM cells; assay type: functional
[44] = system: SF-268; assay: Cytotoxicity against human SF268 cells; assay type: functional
[45] = system: HCT-15; assay: Cytotoxicity against human HCT15 cells; assay type: functional
[46] = system: M14; assay: Cytotoxicity against human M14 cells; assay type: functional
[47] = system: SNB-75; assay: Cytotoxicity against human SNB75 cells; assay type: functional
[48] = system: SF-539; assay: Cytotoxicity against human SF539 cells; assay type: functional
[49] = system: SK-MEL-5; assay: Cytotoxicity against human SKMEL5 cells; assay type: functional
[50] = system: HOP-62; assay: Cytotoxicity against human HOP62 cells; assay type: functional
[51] = system: RPMI-8226; assay: Cytotoxicity against human RPMI8226 cells; assay type: functional
[52] = system: UACC-62; assay: Cytotoxicity against human UACC62 cells; assay type: functional
[53] = system: CAKI-1; assay: Cytotoxicity against human CAKI1 cells; assay type: functional
[54] = system: HOP-92; assay: Cytotoxicity against human HOP92 cells; assay type: functional
[55] = system: SNB-19; assay: Cytotoxicity against human SNB19 cells; assay type: functional
[56] = system: NCI-H322M; assay: Cytotoxicity against human NCI-H322M cells; assay type: functional
[57] = system: MDA-MB-231; assay: Cytotoxicity against human MDA-MB-231 cells; assay type: functional
[58] = system: EKVX; assay: Cytotoxicity against human EKVX cells; assay type: functional
[59] = Cytotoxicity against human HL60(TB) cells; assay type: functional, HL-60(TB); details: HL-60
[60] = system: HCC 2998; assay: Cytotoxicity against human HCC2998 cells; assay type: functional

Structure (SMILES): COc1cc2c(cc1O)N=C[C@@H]1CCCN1C2=O
- ΔTm [1]: 0.7 °C

Structure (SMILES): COc1cc2c(cc1OCCCn1c(-c3ccco3)nc3ccccc31)NC(=O)[C@@H]1CCCN1C2=O
- ΔTm [1]: 0.7 °C

Structure (SMILES): COc1cc2c(cc1OCCCCn1c(-c3ccco3)nc3ccccc31)N=C[C@@H]1CCCN1C2=O
- Activity [2]: inactive
- ΔTm [1]: 0 °C

Structure (SMILES): COc1cc2c(cc1OCCCCCn1c(-c3cccs3)nc3ccccc31)NC(=O)[C@@H]1CCCN1C2=O
- ΔTm [1]: 0.8 °C

Structure (SMILES): COc1cc2c(cc1OCCCCCn1c(-c3cccs3)nc3ccccc31)N=C[C@@H]1CCCN1C2=O
- ΔTm [1]: 6.1 °C

Structure (SMILES): COc1cc2c(cc1OCCCn1c(-c3ccco3)nc3ccccc31)N=C[C@@H]1CCCN1C2=O
- ΔTm [1]: 6.1 °C

Structure (SMILES): COc1cc2c(cc1OCCCn1c(-c3cccs3)nc3ccccc31)N=C[C@@H]1CCCN1C2=O
- ΔTm [1]: 5.1 °C

Structure (SMILES): COc1cc2c(cc1OCCCCCn1c(-c3ccco3)nc3ccccc31)N=C[C@@H]1CCCN1C2=O
- GI50 [3]: < 10 nM
- GI50 [4]: < 10 nM
- GI50 [5]: < 10 nM
- GI50 [6]: < 10 nM
- GI50 [7]: 10 nM
- GI50 [8]: < 10 nM
- GI50 [9]: < 10 nM
- GI50 [10]: < 10 nM
- GI50 [11]: < 10 nM
- GI50 [12]: < 10 nM
- GI50 [13]: < 10 nM
- GI50 [14]: < 10 nM
- GI50 [15]: < 10 nM
- GI50 [16]: < 10 nM
- GI50 [17]: < 10 nM
- GI50 [18]: < 10 nM
- GI50 [19]: 20 nM
- GI50 [20]: < 10 nM
- Activity [2]: Active
- GI50 [21]: < 10 nM
- GI50 [22]: < 10 nM
- GI50 [23]: 100 nM
- GI50 [24]: 230 nM
- GI50 [25]: < 10 nM
- GI50 [26]: < 10 nM
- GI50 [27]: < 10 nM
- GI50 [28]: < 10 nM
- GI50 [29]: < 10 nM
- GI50 [30]: < 10 nM
- GI50 [31]: < 10 nM
- GI50 [32]: < 10 nM
- GI50 [33]: < 10 nM
- GI50 [34]: 20 nM
- GI50 [35]: < 10 nM
- GI50 [36]: < 10 nM
- GI50 [37]: < 10 nM
- ΔTm [1]: 7 °C
- GI50 [38]: < 10 nM
- GI50 [39]: < 10 nM
- GI50 [40]: < 10 nM
- GI50 [41]: 10 nM
- GI50 [42]: 10 nM
- GI50 [43]: < 10 nM
- GI50 [44]: < 10 nM
- GI50 [45]: 20 nM
- GI50 [46]: < 10 nM
- GI50 [47]: < 10 nM
- GI50 [48]: < 10 nM
- GI50 [49]: < 10 nM
- GI50 [50]: < 10 nM
- GI50 [51]: < 10 nM
- GI50 [52]: < 10 nM
- GI50 [53]: < 10 nM
- GI50 [54]: 10 nM
- GI50 [55]: < 10 nM
- GI50 [56]: 30 nM
- GI50 [57]: 10 nM
- GI50 [58]: < 10 nM
- GI50 [59]: < 10 nM

Structure (SMILES): COc1cc2c(cc1OCCCCn1c(-c3cccs3)nc3ccccc31)N=C[C@@H]1CCCN1C2=O
- GI50 [3]: 660 nM
- GI50 [4]: 500 nM
- GI50 [5]: 3220 nM
- GI50 [6]: 1920 nM
- GI50 [7]: 2090 nM
- GI50 [8]: 1340 nM
- GI50 [9]: 330 nM
- GI50 [10]: 2050 nM
- GI50 [11]: 1770 nM
- GI50 [12]: 1710 nM
- GI50 [13]: 450 nM
- GI50 [14]: 410 nM
- GI50 [15]: 780 nM
- GI50 [16]: 2130 nM
- GI50 [17]: 1610 nM
- GI50 [18]: 1550 nM
- GI50 [19]: 1320 nM
- GI50 [20]: 1840 nM
- GI50 [21]: 1750 nM
- GI50 [22]: 1390 nM
- GI50 [23]: 1230 nM
- GI50 [24]: 3240 nM
- GI50 [25]: 1530 nM
- GI50 [26]: 1040 nM
- GI50 [27]: 1720 nM
- GI50 [28]: 1070 nM
- GI50 [29]: 2500 nM
- GI50 [30]: 15500 nM
- GI50 [31]: 2540 nM
- GI50 [32]: 2580 nM
- GI50 [33]: 1700 nM
- GI50 [34]: 1470 nM
- GI50 [35]: 1970 nM
- GI50 [36]: 3320 nM
- GI50 [37]: 1680 nM
- ΔTm [1]: 1 °C
- GI50 [38]: 3270 nM
- GI50 [39]: 3790 nM
- GI50 [40]: 2810 nM
- GI50 [41]: 750 nM
- GI50 [42]: 1740 nM
- GI50 [43]: 240 nM
- GI50 [44]: 1800 nM
- GI50 [45]: 3190 nM
- GI50 [46]: 1350 nM
- GI50 [47]: 1220 nM
- GI50 [48]: 1720 nM
- GI50 [49]: 1090 nM
- GI50 [51]: 310 nM
- GI50 [52]: 1570 nM
- GI50 [53]: 940 nM
- GI50 [54]: 1330 nM
- GI50 [55]: 1530 nM
- GI50 [56]: 2700 nM
- GI50 [57]: 1390 nM
- GI50 [60]: 2080 nM
- GI50 [58]: 3360 nM
- GI50 [59]: 5180 nM
